According to ChEMBL document CHEMBL1127462, “Novel dual inhibitors of 5-lipoxygenase and thromboxane A2 synthetase: synthesis and structure-activity relationships of 3-pyridylmethyl-substituted 2-amino-6-hydroxybenzothiazole derivatives” (J Med Chem, 1994):

Key:
Rattus norvegicus [1] = test: Tested for the ability to decrease lesion area in the colon of the TNB/ethanol-induced chronic colitis rats at the dosage of 100 mg/kg/day; format: functional
In short: (§1)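 TNB/ethanol colitis rats dosed orally (0.5% MC suspension) once daily for 11 days from day 3, killed day 14. Ethanol-only group as baseline. Colonic MPO activity measured; lesion area (mm²/colon) by stereomicroscope. % inhibition = [1 − (test − ethanol)/(control − ethanol)] × 100. Mean ± SEM.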

[2] = target: T1, Polyunsaturated fatty acid 5-lipoxygenase (Rattus norvegicus, UniProt P12527); test: Inhibitory activity against the production of leukotriene B4 (LTB4) in glycogen-induced peritoneal cells of rat; format: functional
T1 sequence (P12527 whole entry): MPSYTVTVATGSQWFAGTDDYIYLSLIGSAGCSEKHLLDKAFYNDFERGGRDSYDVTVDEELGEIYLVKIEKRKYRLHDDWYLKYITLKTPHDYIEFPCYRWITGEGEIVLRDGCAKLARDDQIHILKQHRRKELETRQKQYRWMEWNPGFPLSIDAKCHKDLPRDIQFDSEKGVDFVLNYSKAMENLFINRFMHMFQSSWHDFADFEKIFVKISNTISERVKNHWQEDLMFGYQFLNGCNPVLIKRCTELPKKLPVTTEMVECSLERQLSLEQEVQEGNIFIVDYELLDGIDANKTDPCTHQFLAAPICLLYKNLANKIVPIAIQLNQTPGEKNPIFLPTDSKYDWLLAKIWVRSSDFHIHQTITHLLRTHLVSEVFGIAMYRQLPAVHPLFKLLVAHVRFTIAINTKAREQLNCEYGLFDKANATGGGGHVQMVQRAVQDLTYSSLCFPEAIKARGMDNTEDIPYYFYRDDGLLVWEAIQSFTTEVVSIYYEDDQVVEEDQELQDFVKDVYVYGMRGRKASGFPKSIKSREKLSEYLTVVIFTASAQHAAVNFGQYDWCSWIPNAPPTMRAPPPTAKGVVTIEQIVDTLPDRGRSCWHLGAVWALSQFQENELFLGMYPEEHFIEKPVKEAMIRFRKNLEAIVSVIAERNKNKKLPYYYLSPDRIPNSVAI
In short: (§2)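 Peritoneal leukocytes elicited in male F344 rats by ip 6% glycogen, suspended in Ca/Mg-free HBSS (5 × 10⁶ cells/mL). Cells preincubated 5 min at 37 °C with compound or vehicle (0.1% DMSO/0.1% BSA), stimulated with A23187 (4 μM, 10 min, 37 °C), stopped with BW755C. LTB₄, TXB₂ and PGE₂ in supernatant by radioimmunoassay. Duplicate points; IC50 by probit analysis.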

Thromboxane-A synthase [3] = target: T2, Thromboxane-A synthase (Rattus norvegicus, UniProt P49430); test: Inhibitory activity against the production of thromboxane B2 (TXB2) in glycogen-induced peritoneal cells of rat; format: functional; in short: as §2
T2 sequence (P49430 whole entry): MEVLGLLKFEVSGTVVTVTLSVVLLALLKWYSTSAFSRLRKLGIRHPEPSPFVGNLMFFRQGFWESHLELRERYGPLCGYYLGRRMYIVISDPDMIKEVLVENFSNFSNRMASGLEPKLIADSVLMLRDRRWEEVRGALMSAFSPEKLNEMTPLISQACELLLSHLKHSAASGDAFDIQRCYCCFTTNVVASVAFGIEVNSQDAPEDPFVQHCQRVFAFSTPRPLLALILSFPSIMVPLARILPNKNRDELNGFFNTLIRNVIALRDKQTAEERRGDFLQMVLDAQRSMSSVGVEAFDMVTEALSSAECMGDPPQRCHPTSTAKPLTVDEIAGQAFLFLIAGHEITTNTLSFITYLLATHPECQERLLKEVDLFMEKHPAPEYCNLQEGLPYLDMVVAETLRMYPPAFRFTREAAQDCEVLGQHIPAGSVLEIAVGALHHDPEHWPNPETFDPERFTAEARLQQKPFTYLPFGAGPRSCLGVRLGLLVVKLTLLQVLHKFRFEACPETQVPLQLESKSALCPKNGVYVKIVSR

[4] = target: Cyclooxygenase (Rattus norvegicus); test: Inhibitory activity against the production of prostaglandin E2 (PGE2) in glycogen-induced peritoneal cells of rat
Thromboxane-A synthase [5] = target: T3, Thromboxane-A synthase (Homo sapiens, UniProt P24557); test: Tested for inhibitory activity against thromboxane A2 (TXA2) synthetase in microsome of human platelets
T3 sequence (P24557 whole entry): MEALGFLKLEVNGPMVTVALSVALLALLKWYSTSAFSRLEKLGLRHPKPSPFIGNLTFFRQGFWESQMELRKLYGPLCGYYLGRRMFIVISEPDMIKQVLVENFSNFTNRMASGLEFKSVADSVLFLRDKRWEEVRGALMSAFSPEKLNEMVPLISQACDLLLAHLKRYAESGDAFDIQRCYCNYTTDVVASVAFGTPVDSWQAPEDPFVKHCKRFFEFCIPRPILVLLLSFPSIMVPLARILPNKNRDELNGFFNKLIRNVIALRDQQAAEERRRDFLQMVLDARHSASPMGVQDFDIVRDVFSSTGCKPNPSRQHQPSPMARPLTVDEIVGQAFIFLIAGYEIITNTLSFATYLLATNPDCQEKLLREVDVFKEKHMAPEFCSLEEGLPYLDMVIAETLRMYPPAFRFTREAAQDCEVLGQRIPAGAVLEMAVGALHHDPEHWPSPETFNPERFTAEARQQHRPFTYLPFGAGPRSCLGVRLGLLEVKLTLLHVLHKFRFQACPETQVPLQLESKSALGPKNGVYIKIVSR
In short: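 Platelet microsome fraction (105000g) resuspended in 50 mM Tris-HCl-saline, pH 7.4, with 10 μM indomethacin. 20 μg protein preincubated 5 min at 25 °C with compound, PGH₂ (1 μg/mL) for 1 min at 25 °C, citric acid/ethanol stop. TXB₂ by radioimmunoassay. Duplicate points; IC50 by probit analysis.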

Homo sapiens [6] = species: Homo sapiens; test: Tested for inhibitory activity against the production of leukotriene B4 (LTB4) in human whole blood; format: functional, organism-based
In short: (§3)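 Heparinized (10 U/mL) fresh blood from healthy volunteers, 0.4 mL aliquots, preincubated 5 min at 37 °C with compound or vehicle (0.1% DMSO/0.1% BSA). A23187 (40 μM) added for 20 min. LTB₄, TXB₂, PGE₂ in plasma by radioimmunoassay. Duplicate points; IC50 by probit analysis.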

[7] = Tested for inhibitory activity against thromboxane B2 (TXB2) in human platelets
In short: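 Washed human platelets (3 × 10⁸ cells/mL) in Tris-HCl-saline, pH 7.4, with 10 μM indomethacin. Preincubated 5 min at 25 °C with compound, PGH₂ (1 μg/mL) for 3 min at 25 °C, citrate/ethanol stop. TXB₂ in supernatant by radioimmunoassay. Duplicate points; IC50 by probit analysis.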

Homo sapiens [8] = species: Homo sapiens; test: Tested for inhibitory activity against the production of thromboxane B2 (TXB2) in human whole blood; format: functional, organism-based; in short: as §3
Homo sapiens [9] = species: Homo sapiens; test: Tested for inhibitory activity against the production of prostaglandin E2 (PGE2) in human whole blood; format: functional, organism-based; in short: as §3
[10] = target: T1, Polyunsaturated fatty acid 5-lipoxygenase; test: Tested for inhibitory activity against 5-lipoxygenase in microsome of RBL-1 cells; format: cell-based
In short: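 RBL-1 cells sonicated at 0 °C in 50 mM phosphate, pH 7.4, with 0.25 M sucrose and 1 mM EDTA. Homogenate preincubated 5 min at 37 °C with compound plus 2 mM glutathione, then arachidonic acid (0.2 mM) for 10 min at 37 °C. Formic acid stop, CHCl₃/MeOH extraction, 5-HETE by HPLC. Duplicate points; IC50 by probit analysis.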

[11] = Tested for the suppression ratio, the difference between the amount of PGE-2 produced in the test groups and the control group at the dosage of 100 mg/kg; format: functional
In short: (§4)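 Male F344 rats (9 weeks, fasted 2 days) given a single intracolonic dose of 30 mg TNB in 0.25 mL 50% ethanol. Day 7: one oral dose in 0.5% MC, or vehicle. Killed 6 h later; colon incubated with A23187 (2 μg/mL) in Tyrode, 15 min, 37 °C. Eicosanoids by radioimmunoassay. Suppression versus vehicle controls; mean ± SEM.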

[12] = Tested for the suppression ratio, the difference between the amount of LTB4 produced in the test groups and the control group at the dosage of 100 mg/kg; format: functional; in short: as §4
[13] = Tested for the suppression ratio, the difference between the amount of TXB2 produced in the test groups and the control group at the dosage of 100 mg/kg; format: functional; in short: as §4
Homo sapiens [14] = species: Homo sapiens; test: Tested for inhibitory activity against leukotriene B4 (LTB4) in human neutrophils; format: functional, organism-based
In short: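 Human blood neutrophils from heparinized blood (dextran sedimentation, Percoll gradient), 1 × 10⁶ cells/mL in Ca/Mg-free HBSS. Preincubated 5 min at 37 °C with compound or vehicle, A23187 (4 μM) for 10 min. LTB₄ in cell-free supernatant by radioimmunoassay. Duplicate points; IC50 by probit analysis.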

Rattus norvegicus [15] = test: Tested for the ability to decrease lesion area in the colon of the TNB/ethanol-induced chronic colitis rats at the dosage of 500 mg/kg/day; format: functional; in short: as §1

SMILES | IC50 [2] [nM] | IC50 (Thromboxane-A synthase [3]) [nM] | IC50 [4] [nM] | inhibition in vivo at 100 mg/kg/day (Rattus norvegicus [1]) [%] | other results
Cc1c(O)c(C)c2sc(NCc3cccnc3)nc2c1C | < 100 | 2000 |  | 81 | 
CCc1c(O)c(OC)c(Cc2cccnc2)c2nc(NC)sc12 | < 100 | 330 | > 100000 |  | 
CNc1nc2c(Cc3cccnc3)c(C)c(O)c(C)c2s1 |  |  |  | 39 | IC50 (Thromboxane-A synthase [5]): 9 nM; IC50 (Homo sapiens [6]): 830 nM; IC50 [7]: 80 nM; IC50 (Homo sapiens [8]): 1100 nM; IC50 (Homo sapiens [9]): > 90000 nM; IC50 [10]: 230 nM
Cc1c(O)c(C)c2sc(NCc3ccc(S(N)(=O)=O)cc3)nc2c1C |  |  |  |  | IC50 (Homo sapiens [6]): 24000 nM; IC50 [7]: > 100000 nM; IC50 (Homo sapiens [8]): 42000 nM; IC50 (Homo sapiens [9]): > 100000 nM; IC50 [10]: 210 nM; Suppression ratio [11]: 0%; Suppression ratio [12]: 86%; Suppression ratio [13]: 0%
Cc1cc(O)c(C)c2sc(NCc3cccnc3)nc12 | < 100 | 4400 |  | 71 | 
CNc1nc2c(Cc3cccnc3)c(OC)c(O)c(C)c2s1 | 170 | 1300 |  |  | 
CNc1nc2c(C)c(Cc3cccnc3)c(O)c(C)c2s1.Cl.Cl | 300 | < 100 | > 100000 |  | 
Cc1c(O)c(Cc2cccnc2)c2sc(N)nc2c1C.Cl.Cl | 250 | 5300 | > 100000 |  | 
COc1c(O)c(C)c2sc(N)nc2c1Cc1cccnc1.Cl.Cl | 170 | 110 | > 100000 |  | 
Cc1c(O)c(C)c2sc(N)nc2c1Cc1cccnc1 | 190 | 2 |  |  | 
CCc1c(O)c(OC)c(Cc2cccnc2)c2nc(N)sc12 | 150 | 180 |  |  | 
CCNc1nc2c(Cc3cccnc3)c(C)c(O)c(C)c2s1 | < 100 | 100 |  | 57 | IC50 (Thromboxane-A synthase [5]): 10 nM; IC50 (Homo sapiens [6]): 1100 nM; IC50 [7]: 60 nM; IC50 (Homo sapiens [8]): 560 nM; IC50 (Homo sapiens [9]): > 91000 nM; IC50 (Homo sapiens [14]): < 100 nM; IC50 [10]: 910 nM
Oc1cc(-c2ccccc2)c2nc(NCc3cccnc3)sc2c1 | 7000 | 1400 | 9600 |  | 
O=C(O)c1cc(/N=N/c2ccc(S(=O)(=O)Nc3ccccn3)cc2)ccc1O [SULFASALAZINE] |  |  |  |  | inhibition in vivo at 500 mg/kg/day (Rattus norvegicus [15]): 16%

Continued, in another order:

IC50 [2] [nM] | IC50 (Thromboxane-A synthase [3]) [nM] | IC50 [4] [nM] | SMILES | inhibition in vivo at 100 mg/kg/day (Rattus norvegicus [1]) [%] | other results
< 100 | 2000 | > 100000 | CCNc1nc2c(C)c(C)c(O)c(Cc3cccnc3)c2s1 | 64 | IC50 (Thromboxane-A synthase [5]): 810 nM; IC50 (Homo sapiens [6]): 500 nM; IC50 [7]: 4300 nM; IC50 (Homo sapiens [8]): 34800 nM; IC50 (Homo sapiens [9]): > 100000 nM; IC50 [10]: 270 nM; Suppression ratio [11]: 41%; Suppression ratio [12]: 89%; Suppression ratio [13]: 53%
230 | 650 | > 100000 | CCNc1nc2c(C)c(Cc3cccnc3)c(O)c(C)c2s1 | 48 | IC50 (Thromboxane-A synthase [5]): 390 nM; IC50 [7]: 2300 nM; Suppression ratio [11]: 8%; Suppression ratio [12]: 83%; Suppression ratio [13]: 67%
1600 | 4000 | 5500 | Cc1c(O)c2ccccc2c2nc(NCc3cccnc3)sc12 |  | 
< 100 | 90 | > 100000 | CCCNc1nc2c(Cc3cccnc3)c(C)c(O)c(C)c2s1.Cl.Cl |  | 
90 | 5500 |  | COc1cc2nc(NCc3cccnc3)sc2c(OC)c1O |  | 
